Results taken from the array DNA melting data of Ke et al. (doi:10.1101/2024.01.08.574731).

Key:
[1] = folding enthalpy; higher = less favourable; fluorescence melt of hairpins on a sequencing array, two-state fit; settings: sodium 0.088 M
Summary of the method: (§1)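 In 50 mM Na-HEPES pH 8.0 containing 25 mM NaCl, hairpins from the library on a sequenced MiSeq flow cell were imaged for Cy3 fluorescence at 2.5 °C steps up to 60 °C, with Cy3 and quencher oligos annealed. After normalisation to pre-quench Cy3 and to control constructs, two-state fits with bootstrapping gave melting temperature and folding enthalpy. Four replicates were combined by inverse-variance weighting, and fitted temperatures were shifted up by 9.35 °C to match UV melts.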

[2] = melting temperature; fluorescence melt of hairpins on a sequencing array, two-state fit, raised by 9.35 °C to match UV melts; settings: sodium 0.088 M
Summary of the method: as §1

Sequence	folding enthalpy [1]	Tm [2]
CGCTCGCGGAAACGCGCG (((..(((....))))))	-7.4 kcal/mol	61.2 °C
GTGCACCGAAAGGTCAC (((.(((....))))))	-26.3 kcal/mol	52.5 °C
GGCCTCGAAAGAGTTGCC ((((((....)))..)))	-17.2 kcal/mol	45.5 °C
GAGACCGAAAGGTGACTC ((((((....)))..)))	-13.8 kcal/mol	35.6 °C
GACCCCGAAAGGGCCGTC ((((((....)))..)))	-14 kcal/mol	35.7 °C
GATACCGAAAGGTCTATC ((((((....)))..)))	-5.86 kcal/mol	19.6 °C
GCGGACTGCCGC ((((....))))	-24.5 kcal/mol	54.5 °C
GGCAGTGGAAACACTACC ((.((((....)))).))	-29.7 kcal/mol	43.4 °C
CGGTCCGGAAACGGCCCG (((.(((....))).)))	-29.4 kcal/mol	55.1 °C
GTTACCGGAAACGGTAAC (((((((....)))))))	-42.4 kcal/mol	63.2 °C
GATCCCGTTGGGGATC ((((((....))))))	-42.4 kcal/mol	64.7 °C
GATCGATCGGTCGATC ((((((....))))))	-41.6 kcal/mol	52 °C
GATTCCGAAAGGATAATC ((((((....)))..)))	-15.5 kcal/mol	31.8 °C
GGCCCGCGAAAGCGAGCC (((.(((....))).)))	-31.3 kcal/mol	67.2 °C
GTCCTGGGAAACTAGGAC (((((.(....).)))))	-42.9 kcal/mol	49.1 °C
GCCTGAGGAAACTCAGAC (.(((((....))))).)	-16.7 kcal/mol	40.7 °C
GAGCACGAAAGTGAGCTC ((((((....)))..)))	-25.4 kcal/mol	49.6 °C
GAGACAACGAAAGTTCTC (((..(((....))))))	-20.4 kcal/mol	28.3 °C
GTACTCGGAAACGAGTAC (((((((....)))))))	-37.7 kcal/mol	63 °C
GTCGAGGGAAACCTTGGC (.(.(((....))).).)	-21.8 kcal/mol	36 °C
GATCGTGCCTACGATC ((((((....))))))	-34.3 kcal/mol	57.4 °C
GCGTCCGAAAGGAGCCGC ((((((....)))..)))	-16.9 kcal/mol	50.1 °C
GCTCAACGAAAGTTAAGC (((.(((....))).)))	-26.4 kcal/mol	42 °C

Sequence	folding enthalpy [1]	Tm [2]
GCACCGTCGAAAGACTGC (((..(((....))))))	-17.7 kcal/mol	35.9 °C
CGTTCGGAAACGATAACG ((((((....)))..)))	-30.6 kcal/mol	36.1 °C
AGAATCCGAAAGGCTTCT ((((.((....)).))))	-27.3 kcal/mol	35.6 °C
GCCTTCGAAAGAACGGC ((((((....))).)))	-29.2 kcal/mol	48.2 °C
GGCGTCACGAAAGTGGCC (((..(((....))))))	-15.2 kcal/mol	50.3 °C
GGATTTGAAAAAATCC ((((((....))))))	-34.7 kcal/mol	49.6 °C
GATCTCAACTGAGATC ((((((....))))))	-44.1 kcal/mol	52.1 °C
GATCTATACGTAGATC ((((((....))))))	-40.1 kcal/mol	45.3 °C
GATCGTGTCAACGATC ((((((....))))))	-39 kcal/mol	67.6 °C
GACGGTGGAAACGTCGTC ((((..(....)..))))	-31.6 kcal/mol	54.8 °C
GTAGCCGGAAACGGCCAC ((.((((....)))).))	-10.2 kcal/mol	39.5 °C
GAGGTGGGAAACCGTCTC (((..((....))..)))	-8.21 kcal/mol	31.1 °C
GACAGGCCGAAAGGCGTC (((..(((....))))))	-14.9 kcal/mol	47.7 °C
GCTTCGGGAAACCGGAGC (((.(((....))).)))	-41.5 kcal/mol	56.5 °C
GATCAAGCGGTTGATC ((((((....))))))	-38.1 kcal/mol	46.5 °C
GATCCGAGGCGGATC ((((((...))))))	-43.4 kcal/mol	56.8 °C
GTCGCCGAAAGGCCGAC ((((((....))).)))	-18.1 kcal/mol	60.7 °C
GATGCCGAAAGGCGATC ((((((....))).)))	-15.1 kcal/mol	50.6 °C
GGTGACGGAAACGTCGTC (..((((....))))..)	-13.9 kcal/mol	42 °C
GATCCGACCCGGATC ((((((...))))))	-39.9 kcal/mol	56.6 °C
GGGTCCGAAAGGACGCCC ((((((....)))..)))	-10.3 kcal/mol	48.9 °C
GCGTACGAAAGTAGGCGC ((((((....)))..)))	-30 kcal/mol	56 °C
GGCCGACCGAAAGGTGCC (((..(((....))))))	-25.5 kcal/mol	49.5 °C
